Results from different studies.
Lines come from different studies, so protocols differ.
Organism: Human immunodeficiency virus 1
Effect on: viral replication

Cc1c(O)cccc1C(=O)N[C@@H](CSc1ccccc1)[C@H](O)CN1C[C@H]2CCCC[C@H]2C[C@H]1C(=O)NC(C)(C)C  IC50 (human PBMC): 12 nM
CC(C)Nc1cccnc1N1CCN(C(=O)c2cc3cc(NS(C)(=O)=O)ccc3[nH]2)CC1  IC50 (inhibitor; human PBMC; clinical isolate): 30.6 nM
Cc1cccc(C)c1OCC(=O)N[C@@H](Cc1ccccc1)[C@@H](O)C[C@H](Cc1ccccc1)NC(=O)[C@H](C(C)C)N1CCCNC1=O  IC50 (MT4): 13 nM
C[C@@H](O[C@H]1OCCN(Cc2n[nH]c(=O)[nH]2)[C@H]1c1ccc(F)cc1)c1cc(C(F)(F)F)cc(C(F)(F)F)c1  IC50 (inhibitor; human PBMC; clinical isolate): 6370 nM
COc1ccccc1NC(=O)c1ccccc1Cl  IC50 (MT4): > 50000 nM
CSCC[C@H](NC(C)=O)C(=O)N[C@@H](CC(C)C)C(=O)N[C@@H](CCCNC(=N)N)C(=O)N[C@@H](Cc1c[nH]c2ccccc12)C(=O)N[C@@H](CO)C(=O)N[C@@H](CCCNC(=N)N)C(=O)N[C@@H](CCCCN)C(=O)N[C@@H](CC(C)C)C(=O)N1CCC[C@H]1C(=O)N[C@@H](CS)C(=O)N[C@H](C(=O)N[C@@H](CO)C(=O)O)C(C)C  IC50 (inhibitor; TZM-bl): > 10000 nM
CC(C)CN(C[C@@H](O)[C@H](Cc1ccccc1)NC(=O)O[C@H]1CCO[C@H]2OCC[C@H]21)S(=O)(=O)c1ccc(C(=O)O)cc1  IC50 (inhibitor; MT2): > 1000 nM
CC(C)c1nc(CN(C)C(=O)N[C@H](C(=O)N[C@@H](Cc2ccccc2)C[C@H](O)[C@H](Cc2ccccc2)NC(=O)OCc2cncs2)C(C)C)cs1  IC90 (inhibitor; human PBMC; clinical isolate): 92.3 nM
CC(C)CN(C[C@@H](O)[C@H](Cc1ccccc1)NC(=O)O[C@H]1CCO[C@H]2OCC[C@H]21)S(=O)(=O)c1ccc(B(O)O)cc1  IC50 (inhibitor; MT2): 120 nM
CC(C)CN(C[C@@H](O)[C@H](Cc1ccccc1)NC(=O)O[C@H]1CO[C@H]2OCC[C@H]21)S(=O)(=O)c1ccc(N)cc1  IC50 (MT2): 3.3 nM
Cc1cn([C@H]2C[C@H](N=[N+]=[N-])[C@@H](CO)O2)c(=O)[nH]c1=O  IC90 (human PBMC; clinical isolate): > 1000 nM
CC(C)CN(C[C@@H](O)[C@H](Cc1ccccc1)NC(=O)O[C@H]1CO[C@H]2OCC[C@H]21)S(=O)(=O)c1ccc(B(O)O)cc1  IC50 (MT4): 48.9 nM
